Consider six molecules from paper PMC3447998 (Biochemistry, 2012).

“Also recorded” adds a separate entry of the source.

The test system of test [1] is endogenous NRMT (293LT cells). The test is described as follows: Co-precipitation of endogenous NRMT with FLAG-tagged substrate proteins. It is filed as binding. Particulars: C-terminally FLAG-tagged protein expressed in 293LT cells. Summed up:
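C-terminally FLAG-tagged RCC1 or VRK2 expressed in 293LT cells, immunoprecipitated with anti-FLAG, and run on 10% polyacrylamide gel with Coomassie staining. On-bead material washed 3× with 100 mM ammonium bicarbonate (pH 8.0), then reduced, carbamidomethylated and digested with endoproteinase Glu-C (enzyme:protein 1:20). Peptides acidified to pH 3.5 and analysed by nano-LC-MS on C18 capillary columns.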

Test [2] has as its system N-terminus of protein. To be noted: yeast and mammals; ref [24],[25]; cited from earlier work.
Test [3] relates to N-terminus of protein expressed in 293LT cells. It is filed as cell-based. To be noted: MS. Summed up: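 FLAG-tagged constructs were transfected into 293LT cells by calcium phosphate and immunoprecipitated on anti-FLAG beads. Bead-bound protein was reduced, carbamidomethylated and Glu-C digested (1:20). Peptides went to nanoflow reverse-phase HPLC-microESI with a high-resolution MS scan, then 5–10 data-dependent CAD/ETD MS2 scans. Spectra were interpreted manually. Each form's summed extracted-ion-chromatogram area over all charge states was divided by the peptide's total area.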

The test system of test [4] is N-terminal methylation in mouse spleen. Particulars: mouse spleen lysate/extract, MS. The essentials:
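Proteins from mouse spleen extract were immunoprecipitated with anti-me3-SPK antibody. On-bead samples were washed in 100 mM ammonium bicarbonate pH 8.0, reduced, carbamidomethylated and digested with Glu-C (1:20). Peptides were analysed by nanoflow reverse-phase HPLC with CAD/ETD tandem MS. N-terminal modifications were assigned by manual interpretation of the spectra.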

The test system of test [5] is FLAG-tagged NRMT. The test is described as follows: Co-precipitation of endogenous proteins with FLAG-tagged NRMT. It is filed as binding. Particulars: FLAG-tagged NRMT expressed in 293LT cells; Coomassie-stained gel. Summed up:
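NRMT carrying a C-terminal FLAG tag was expressed in 293LT cells. Endogenous partner proteins were co-immunoprecipitated with it. Immunoprecipitates were resolved on a 10% polyacrylamide gel and stained with Coomassie blue.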

B1: RCC1-FLAG: FLAG-tagged RCC1, possesses a S-P-K motif (protein)
chain: SPKRIAKRRSPPADAIPKSKKVKVSHRSHSTEPGLVLTLGQGDVGQLGLGENVMERKKPALVSIPEDVVQAEAGGMHTVCLSKSGQVYSFGCNDEGALGRDTSVEGSEMVPGKVELQEKVVQVSAGDSHTAALTDDGRVFLWGSFRDNNGVIGLLEPMKKSMVPVQVQLDVPVVKVASGNDHLVMLTADGDLYTLGCGEQGQLGRVPELFANRGGRQGLERLLVPKCVMLKSRGSRGHVRFQDAFCGAYFTFAISHEGHVYGFGLSNYHQLGTPGTESCFIPQNLTSFKNSTKSWVGFSGGQHHTVCMDSEGKAYSLGRAEYGRLGLGEGAEEKSIPTLISRLPAVSSVACGASVGYAVTKDGRVFAWGMGTNYQLGTGQDEDAWSPVEMMGKQLENRVVLSVSSGGQHTVLLVKDKEQS
modifications: left off: FLAG, C-terminal, kept
As for B1, the “capture / co-precipitation of endogenous NRMT (in words)” value (“capture / co-precipitation” below) in test [1] is reported as “efficiently captured endogenous NRMT”; in test [1] (listed as RCC1), “NRMT is co-precipitated”.

B2: TSNAX protein: protein with SNK-N-terminus (protein, UniProt Q99598 1-290, looked up)
Translin-associated protein X: MSNKEGSGGFRKRKHDNFPHNQRREGKDVNSSSPVMLAFKSFQQELDARHDKYERLVKLSRDITVESKRTIFLLHRITSAPDMEDILTESEIKLDGVRQKIFQVAQELSGEDMHQFHRAITTGLQEYVEAVSFQHFIKTRSLISMDEINKQLIFTTEDNGKENKTPSSDAQDKQFGTWRLRVTPVDYLLGVADLTGELMRMCINSVGNGDIDTPFEVSQFLRQVYDGFSFIGNTGPYEVSKKLYTLKQSLAKVENACYALKVRGSEIPKHMLADVFSVKTEMIDQEEGIS
Turning to B2, in test [2], the “N-terminal acetylation reported (in words)” value was “reported to be N-terminally acetylated”.

B3: ENSA protein: protein with SQK-N-terminus (protein, UniProt O43768 2-121, looked up)
Alpha-endosulfine: SQKQEEENPAEETGEEKQDTQEKEGILPERAEEAKLKAKYPSLGQKPGGSDFLMKRLQKGQKYFDSGDYNMAKAKMKNKQLPSAGPDKNLVTGDHIPTPQDLPQRKSSLVTSKLAGGQVE
Regarding B3, in test [2], the “N-terminal acetylation reported (in words)” value is “reported to be N-terminally acetylated”.

B4: MLC9: Myosin Light Chain isoform (protein)
chain: MSSKRAKAKTTKKRPQRATSNVFAMFDQSQIQEFKEAFNMIDQNRDGFIDKEDLHDMLASLGKNPTDEYLEGMMSEAPGPINFTMFLTMFGEKLNGTDPEDVIRNAFACFDEEASGFIHEDHLRELLTTMGDRFTDEEVDEMYREAPIDKKGNFNYVEFTRILKHGAKDKDD
modifications: 100% N-terminally acetylated (by MS); left off: FLAG, C-terminal, kept
Consider B4, for which the “capture / co-precipitation” value in test [1] is listed as “cannot IP endogenous NRMT”. For the same molecule, the “N-terminal modification (in words)” value in test [3] (293LT cells, immunoprecipitated protein) is “not N-terminally methylated”. In test [3] (over-expressed in 293LT cells), the N-terminal acetylation amounted to 100%. Also, in test [4], the “N-terminal methylation in vivo (in words)” value is on record as “methylated at the N-terminus in vivo; also recorded: N-terminally methylated”.

B5: Mina53: possesses a potential N-terminal methylation motif, MPKKAKPT (protein)
chain: MPKKAKPTGSGKEEGPAPCKQMKLEAAGGPSALNFDSPSSLFESLISPIKTETFFKEFWEQKPLLIQRDDPALATYYGSLFKLTDLKSLCSRGMYYGRDVNVCRCVNGKKKVLNKDGKAHFLQLRKDFDQKRATIQFHQPQRFKDELWRIQEKLECYFGSLVGSNVYITPAGSQGLPPHYDDVEVFILQLEGEKHWRLYHPTVPLAREYSVEAEERIGRPVHEFMLKPGDLLYFPRGTIHQADTPAGLAHSTHVTISTYQNNSWGDFLLDTISGLVFDTAKEDVELRTGIPRQLLLQVESTTVATRRLSGFLRTLADRLEGTKELLSSDMKKDFIMHRLPPYSAGDGAELSTPGGKLPRLDSVVRLQFKDHIVLTVLPDQDQSDEAQEKMVYIYHSLKNSRETHMMGNEEETEFHGLRFPLSHLDALKQIWNSPAISVKDLKLTTDEEKESLVLSLWTECLIQVV
For the molecule B5, in test [1], the “capture / co-precipitation” value is reported as “unable to capture endogenous NRMT”. Also, the “co-precipitation with FLAG-tagged NRMT (in words)” value in test [5] is “co-precipitates; also recorded: co-precipitated with FLAG-tagged NRMT”. Further, the “cleavage of the initial Met residue” value in test [3] (both samples, data not shown) came out at 100%.

B6: PTPCAAX2: protein tyrosine phosphatase PTPCAAX2 (protein, UniProt Q12974 1-164, looked up)
Protein tyrosine phosphatase …: MNRPAPVEISYENMRFLITHNPTNATLNKFTEELKKYGVTTLVRVCDATYDKAPVEKEGIHVLDWPFDDGAPPPNQIVDDWLNLLKTKFREEPGCCVAVHCVAGLGRAPVLVALALIECGMKYEDAVQFIRQKRRGAFNSKQLLYLEKYRPKMRLRFRDTNGHC
On to B6, for which, in test [2], the “N-terminal acetylation reported (in words)” value was “reported to be N-terminally acetylated”.
